Assay results: ChEMBL document CHEMBL1921792, “Synthesis and anticonvulsant activity of trans- and cis-2-(2,6-dimethylphenoxy)-N-(2- or 4-hydroxycyclohexyl)acetamides and their amine analogs” (Bioorg Med Chem, 2011)
Activity calls are given as the source filed them.

Columns and labels:
N1E-115 = test: Blockade of voltage-gated sodium channel in mouse N1E-115 cells assessed as stimulation at 100 umol at -90 mV holding potential by whole-cell patch clamp electrophysiological assay relative to control; format: cell-based
Method in brief: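 Whole-cell patch clamp with borosilicate glass electrodes on single cultured N1E-115 neuroblastoma cells. Compound at 100 µmol, holding potential -90 mV. Voltage-dependent sodium current expressed as % of control stimulation (no compound). Results from 5–8 cells averaged with SEM; significance by Student's t-test.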

Mus musculus [1] = test: Anticonvulsant activity in mouse assessed as protection against maximal electric shock-induced seizures at 100 mg/kg, ip after 4 hrs; format: functional, organism-based; set-up: dose 100 mg/kg
Method in brief: (§1)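 Phase I maximal electroshock screen in mice. Compound given ip as a suspension in 0.5% methylcellulose at 30, 100 or 300 mg/kg, tested at 30 min and 4 h. Small groups (1–8); result is number protected/number tested.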

Mus musculus [2] = test: Anticonvulsant activity in mouse assessed as protection against maximal electric shock-induced seizures at 100 mg/kg, ip after 0.5 hrs; format: functional, organism-based; set-up: dose 100 mg/kg; method in brief: as §1
Mus musculus [3] = test: Anticonvulsant activity in mouse assessed as protection against maximal electric shock-induced seizures at 30 mg/kg, ip after 0.5 hrs; format: functional, organism-based; set-up: dose 30 mg/kg; method in brief: as §1
Mus musculus [4] = test: Anticonvulsant activity in mouse assessed as protection against maximal electric shock-induced seizures at 30 mg/kg, ip after 4 hrs; format: functional, organism-based; set-up: dose 30 mg/kg; method in brief: as §1
Mus musculus [5] = test: Anticonvulsant activity in mouse assessed as protection against maximal electric shock-induced seizures at 300 mg/kg, ip after 0.5 hrs; format: functional, organism-based; set-up: dose 300 mg/kg; method in brief: as §1
Mus musculus [6] = test: Anticonvulsant activity in mouse assessed as protection against maximal electric shock-induced seizures at 300 mg/kg, ip after 4 hrs; format: functional, organism-based; set-up: dose 300 mg/kg; method in brief: as §1
Mus musculus [7] = test: Anticonvulsant activity against subcutaneous pentylenetetrazole-induced seizures in mouse at 30 mg/kg, ip after 0.5 hrs; format: functional, organism-based; set-up: dose 30 mg/kg
Method in brief: (§2)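 Phase I screen in mice. Compound given ip as a suspension in 0.5% methylcellulose, read at 30 min and 4 h. Pentylenetetrazole 85 mg/kg in 0.9% NaCl was injected sc into the posterior midline and animals watched ≥30 min. Protection meant no clonic spasm lasting ≥5 s. Groups of 1–8 animals; result is protected/tested.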

Mus musculus [8] = test: Anticonvulsant activity against subcutaneous pentylenetetrazole-induced seizures in mouse at 30 mg/kg, ip after 4 hrs; format: functional, organism-based; set-up: dose 30 mg/kg; method in brief: as §2
Mus musculus [9] = test: Anticonvulsant activity against subcutaneous pentylenetetrazole-induced seizures in mouse at 100 mg/kg, ip after 0.5 hrs; format: functional, organism-based; set-up: dose 100 mg/kg; method in brief: as §2
Mus musculus [10] = test: Anticonvulsant activity against subcutaneous pentylenetetrazole-induced seizures in mouse at 100 mg/kg, ip after 4 hrs; format: functional, organism-based; set-up: dose 100 mg/kg; method in brief: as §2
Mus musculus [11] = test: Anticonvulsant activity against subcutaneous pentylenetetrazole-induced seizures in mouse at 300 mg/kg, ip after 0.5 hrs; format: functional, organism-based; set-up: dose 300 mg/kg; method in brief: as §2
Mus musculus [12] = test: Anticonvulsant activity against subcutaneous pentylenetetrazole-induced seizures in mouse at 300 mg/kg, ip after 4 hrs; format: functional, organism-based; set-up: dose 300 mg/kg; method in brief: as §2
Mus musculus [13] = test: Neurotoxicity in mouse assessed as inability to maintain equilibrium on rotarod at 30 mg/kg, ip after 0.5 hrs by rotarod test; format: toxicity, organism-based; set-up: dose 30 mg/kg, route intraperitoneal; details: in vivo
Method in brief: (§3)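 Drug given ip to mice as a suspension in 0.5% methylcellulose. At the stated time after dosing, each mouse was placed on a 1 inch knurled rod turning at 6 rpm. Neurotoxicity = inability to stay balanced at least 1 min in each of three trials. Scored as animals toxic/animals tested in small groups.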

Mus musculus [14] = test: Neurotoxicity in mouse assessed as inability to maintain equilibrium on rotarod at 300 mg/kg, ip after 0.5 hrs by rotarod test; format: toxicity, organism-based; set-up: dose 300 mg/kg, route intraperitoneal; details: in vivo; method in brief: as §3
Mus musculus [15] = test: Neurotoxicity in mouse assessed as inability to maintain equilibrium on rotarod at 30 mg/kg, ip after 4 hrs by rotarod test; format: toxicity, organism-based; set-up: dose 30 mg/kg, route intraperitoneal; details: in vivo; method in brief: as §3
Mus musculus [16] = test: Neurotoxicity in mouse assessed as inability to maintain equilibrium on rotarod at 100 mg/kg, ip after 4 hrs by rotarod test; format: toxicity, organism-based; set-up: dose 100 mg/kg, route intraperitoneal; details: in vivo; method in brief: as §3
Mus musculus [17] = test: Neurotoxicity in mouse assessed as inability to maintain equilibrium on rotarod at 300 mg/kg, ip after 4 hrs by rotarod test; format: toxicity, organism-based; set-up: dose 300 mg/kg, route intraperitoneal; details: in vivo; method in brief: as §3
Rattus norvegicus [18] = test: Anticonvulsant activity in rat assessed as protection against maximal electric shock-induced seizures at 30 mg/kg, po after 0.5 hrs; format: functional, organism-based; set-up: dose 30 mg/kg
Method in brief: (§4)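 MES test in rats dosed orally at 30 mg/kg as a suspension in 0.5% methylcellulose, read at 0.25–4 h. Four rats per time point; result is protected/tested.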

Rattus norvegicus [19] = test: Neurotoxicity in rat assessed as neurological deficit at 30 mg/kg, po after 0.25 hrs […]; format: toxicity, organism-based; set-up: dose 30 mg/kg, route oral; details: in vivo
Method in brief: (§5)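 Rats given the compound, suspended in 0.5% methylcellulose, by the stated route and dose. Neurological deficit was recorded at the listed times as ataxia and loss of placing response and muscle tone. Reported as number of rats showing toxicity/number tested.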

Rattus norvegicus [20] = test: Neurotoxicity in rat assessed as neurological deficit at 30 mg/kg, po after 0.5 hrs […]; format: toxicity, organism-based; set-up: dose 30 mg/kg, route oral; details: in vivo; method in brief: as §5
Rattus norvegicus [21] = test: Neurotoxicity in rat assessed as neurological deficit at 30 mg/kg, po after 1 hr […]; format: toxicity, organism-based; set-up: dose 30 mg/kg, route oral; details: in vivo; method in brief: as §5
Rattus norvegicus [22] = test: Neurotoxicity in rat assessed as neurological deficit at 30 mg/kg, po after 2 hrs […]; format: toxicity, organism-based; set-up: dose 30 mg/kg, route oral; details: in vivo; method in brief: as §5
Rattus norvegicus [23] = test: Neurotoxicity in rat assessed as neurological deficit at 30 mg/kg, po after 4 hrs by rotarod test; format: toxicity, organism-based; set-up: dose 30 mg/kg, route oral; details: in vivo; method in brief: as §5
Rattus norvegicus [24] = test: Anticonvulsant activity in rat assessed as protection against maximal electric shock-induced seizures at 30 mg/kg, po after 0.25 hrs; format: functional, organism-based; set-up: dose 30 mg/kg; method in brief: as §4
Mus musculus [25] = test: Neurotoxicity in mouse assessed as inability to maintain equilibrium on rotarod at 100 mg/kg, ip after 0.5 hrs by rotarod test; format: toxicity, organism-based; set-up: dose 100 mg/kg, route intraperitoneal; details: in vivo; method in brief: as §3
[26] = Neurotoxicity in ip dosed mouse assessed as inability to maintain equilibrium on rotarod by rotarod test; format: toxicity, organism-based; details: in vivo
Method in brief: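 Mice dosed ip with a suspension in 0.5% methylcellulose, then placed on a 1 inch knurled plastic rod rotating at 6 rpm. Toxicity = failure to keep equilibrium for at least 1 min in each of three trials.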

[27] = Neurotoxicity in po dosed rat assessed as neurological deficit […]; format: toxicity, organism-based; details: in vivo
Method in brief: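 Rats dosed orally with a suspension in 0.5% methylcellulose. Neurological deficit judged by ataxia and loss of placing response and muscle tone.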

Mus musculus [28] = test: Anticonvulsant activity in ip dosed mouse assessed as protection against maximal electric shock-induced seizures; format: functional; details: Mus musculus, ip; read-out: ED50
Rattus norvegicus [29] = test: Anticonvulsant activity in po dosed rat assessed as protection against maximal electric shock-induced seizures; format: functional
Mus musculus [30] = organism: Mus musculus; test: Protective index, ratio of TD50 for neurotoxicity in mouse to ED50 for inhibition of maximal electroshock-induced seizures in mouse; format: functional
Rattus norvegicus [31] = organism: Rattus norvegicus; test: Protective index, ratio of TD50 for neurotoxicity in rat to ED50 for inhibition of maximal electroshock-induced seizures in rat; format: functional

NC(=O)N1c2ccccc2C=Cc2ccccc21
78%: Activity (N1E-115)

Cc1cccc(C)c1OCC(=O)NC1CCC(O)CC1.Cl (racemic)
Non-toxic: Activity (Mus musculus [13]) | Activity (Mus musculus [15]) | Activity (Mus musculus [16]) | Activity (Mus musculus [17]) | Activity (Rattus norvegicus [19]) | Activity (Rattus norvegicus [20]) | Activity (Rattus norvegicus [21]) | Activity (Rattus norvegicus [22]) | Activity (Rattus norvegicus [23])
active: Activity (Mus musculus [2]) | Activity (Mus musculus [5]) | Activity (Mus musculus [11]) | Activity (Rattus norvegicus [18]) | Activity (Rattus norvegicus [24])
Toxic: Activity (Mus musculus [14])
inactive: Activity (Mus musculus [1]) | Activity (Mus musculus [3]) | Activity (Mus musculus [4]) | Activity (Mus musculus [6]) | Activity (Mus musculus [7]) | Activity (Mus musculus [8]) | Activity (Mus musculus [9]) | Activity (Mus musculus [10]) | Activity (Mus musculus [12])

Cc1cccc(C)c1OCC(=O)N[C@@H]1CCCC[C@@H]1O
inactive: Activity (Mus musculus [1]) | Activity (Mus musculus [3]) | Activity (Mus musculus [4]) | Activity (Mus musculus [6]) | Activity (Mus musculus [7]) | Activity (Mus musculus [8]) | Activity (Mus musculus [9]) | Activity (Mus musculus [10]) | Activity (Mus musculus [11]) | Activity (Mus musculus [12])
active: Activity (Mus musculus [5])
Non-toxic: Activity (Mus musculus [13]) | Activity (Mus musculus [25]) | Activity (Mus musculus [14]) | Activity (Mus musculus [15]) | Activity (Mus musculus [16]) | Activity (Mus musculus [17])

Cc1cccc(C)c1OCCNC1CCC(O)CC1 (racemic)
Toxic: Activity (Mus musculus [14])
Non-toxic: Activity (Mus musculus [13]) | Activity (Mus musculus [15]) | Activity (Mus musculus [16])
inactive: Activity (Mus musculus [1]) | Activity (Mus musculus [3]) | Activity (Mus musculus [4]) | Activity (Mus musculus [7]) | Activity (Mus musculus [8]) | Activity (Mus musculus [9]) | Activity (Mus musculus [10])
active: Activity (Mus musculus [2])

O=C1NC(=O)C(c2ccccc2)(c2ccccc2)N1 [PHENYTOIN]
34.5 mg/kg: TD50 [26]
> 500 mg/kg: TD50 [27]
>22: Ratio TD50/ED50 (Rattus norvegicus [31])
6.6: Ratio TD50/ED50 (Mus musculus [30])
6.48 mg/kg: ED50 (Mus musculus [28])
32.2 mg/kg: ED50 (Rattus norvegicus [29])
78%: Activity (N1E-115)

Nc1nnc(-c2cccc(Cl)c2Cl)c(N)n1
67%: Activity (N1E-115)

Cc1cccc(C)c1OCC(=O)N[C@H]1CCCC[C@H]1O
active: Activity (Mus musculus [5]) | Activity (Mus musculus [11])
inactive: Activity (Mus musculus [1]) | Activity (Mus musculus [3]) | Activity (Mus musculus [4]) | Activity (Mus musculus [6]) | Activity (Mus musculus [7]) | Activity (Mus musculus [8]) | Activity (Mus musculus [9]) | Activity (Mus musculus [10]) | Activity (Mus musculus [12])
Non-toxic: Activity (Mus musculus [13]) | Activity (Mus musculus [25]) | Activity (Mus musculus [15]) | Activity (Mus musculus [16]) | Activity (Mus musculus [17])

Cc1cccc(C)c1OCC(=O)N[C@@H]1CCCC[C@H]1O.O=C(O)C(O)C(O)C(=O)O
active: Activity (Mus musculus [5])
Non-toxic: Activity (Mus musculus [13]) | Activity (Mus musculus [15]) | Activity (Mus musculus [16]) | Activity (Mus musculus [17]) | Activity (Rattus norvegicus [19]) | Activity (Rattus norvegicus [20]) | Activity (Rattus norvegicus [21]) | Activity (Rattus norvegicus [22]) | Activity (Rattus norvegicus [23])
inactive: Activity (Mus musculus [1]) | Activity (Mus musculus [2]) | Activity (Mus musculus [3]) | Activity (Mus musculus [4]) | Activity (Mus musculus [6]) | Activity (Mus musculus [7]) | Activity (Mus musculus [8]) | Activity (Mus musculus [9]) | Activity (Mus musculus [10]) | Activity (Mus musculus [11]) | Activity (Mus musculus [12]) | Activity (Rattus norvegicus [24])
